Source: ChEMBL document CHEMBL1123812, “Pyrroloisoquinoline antidepressants. 2. In-depth exploration of structure-activity relationships” (J Med Chem, 1987)
Activity calls are given as the source filed them.

Tests used:
D(2) dopamine receptor = D(2) dopamine receptor (Rattus norvegicus, UniProt P61169); assay: Binding affinity towards Dopamine receptor D2
[1] = target: Sodium-dependent dopamine transporter (Rattus norvegicus, UniProt P23977); assay: Inhibition of the uptake of tritiated dopamine (DA) in rat synaptosomes; assay type: subcellular, Brain
Sequence of Sodium-dependent dopamine transporter (P23977 whole entry): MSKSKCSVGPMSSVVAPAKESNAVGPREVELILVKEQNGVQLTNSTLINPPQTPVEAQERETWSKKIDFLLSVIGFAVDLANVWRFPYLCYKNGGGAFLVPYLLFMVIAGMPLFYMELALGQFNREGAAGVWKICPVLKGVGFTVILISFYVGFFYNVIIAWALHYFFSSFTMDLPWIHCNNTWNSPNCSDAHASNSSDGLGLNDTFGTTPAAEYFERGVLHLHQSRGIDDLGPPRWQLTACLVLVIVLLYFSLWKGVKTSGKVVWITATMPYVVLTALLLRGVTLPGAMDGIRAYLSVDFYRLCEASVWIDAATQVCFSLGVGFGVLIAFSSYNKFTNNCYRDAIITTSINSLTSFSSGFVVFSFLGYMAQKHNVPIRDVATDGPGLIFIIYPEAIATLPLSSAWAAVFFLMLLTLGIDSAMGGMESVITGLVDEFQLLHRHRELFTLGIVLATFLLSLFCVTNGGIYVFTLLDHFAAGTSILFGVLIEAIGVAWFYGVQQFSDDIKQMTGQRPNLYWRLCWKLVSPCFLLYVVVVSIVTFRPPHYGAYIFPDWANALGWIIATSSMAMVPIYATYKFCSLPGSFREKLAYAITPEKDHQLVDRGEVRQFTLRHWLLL

Mus musculus [2] = species: Mus musculus; assay: Antagonism of tetrabenazine (TBZ)-induced depression in mice measured for ptosis; assay type: functional
Procedure, shortened: (§1)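 Nonfasted male Swiss Webster mice, 18–24 g, ten per dose level and in saline controls. Test compound given ip 30 min before tetrabenazine 32 mg/kg ip; dose expressed as free base. Motor activity and ptosis scored. Control response ≤90% corrected by Abbott's formula.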

[3] = target: T1, Adrenergic receptor alpha-1 (Rattus norvegicus, UniProt P15823+P23944+P43140); assay: Binding affinity towards alpha-1 adrenergic receptor; assay type: protein assay
T1 sequence (P15823 whole entry): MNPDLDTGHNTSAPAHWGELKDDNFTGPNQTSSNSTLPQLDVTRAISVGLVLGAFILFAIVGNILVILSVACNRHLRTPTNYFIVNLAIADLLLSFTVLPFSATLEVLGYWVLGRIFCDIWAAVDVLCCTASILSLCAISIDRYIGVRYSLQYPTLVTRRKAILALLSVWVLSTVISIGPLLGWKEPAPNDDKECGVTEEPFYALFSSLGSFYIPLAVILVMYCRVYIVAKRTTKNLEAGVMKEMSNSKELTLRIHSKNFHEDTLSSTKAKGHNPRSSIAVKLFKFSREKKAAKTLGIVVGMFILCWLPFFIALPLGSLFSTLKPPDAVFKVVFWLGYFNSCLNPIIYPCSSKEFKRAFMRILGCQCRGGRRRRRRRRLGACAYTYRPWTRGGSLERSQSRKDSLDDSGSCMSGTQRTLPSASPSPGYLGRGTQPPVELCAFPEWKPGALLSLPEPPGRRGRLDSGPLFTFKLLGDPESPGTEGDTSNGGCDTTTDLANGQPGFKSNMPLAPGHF
T1 sequence (P23944 whole entry): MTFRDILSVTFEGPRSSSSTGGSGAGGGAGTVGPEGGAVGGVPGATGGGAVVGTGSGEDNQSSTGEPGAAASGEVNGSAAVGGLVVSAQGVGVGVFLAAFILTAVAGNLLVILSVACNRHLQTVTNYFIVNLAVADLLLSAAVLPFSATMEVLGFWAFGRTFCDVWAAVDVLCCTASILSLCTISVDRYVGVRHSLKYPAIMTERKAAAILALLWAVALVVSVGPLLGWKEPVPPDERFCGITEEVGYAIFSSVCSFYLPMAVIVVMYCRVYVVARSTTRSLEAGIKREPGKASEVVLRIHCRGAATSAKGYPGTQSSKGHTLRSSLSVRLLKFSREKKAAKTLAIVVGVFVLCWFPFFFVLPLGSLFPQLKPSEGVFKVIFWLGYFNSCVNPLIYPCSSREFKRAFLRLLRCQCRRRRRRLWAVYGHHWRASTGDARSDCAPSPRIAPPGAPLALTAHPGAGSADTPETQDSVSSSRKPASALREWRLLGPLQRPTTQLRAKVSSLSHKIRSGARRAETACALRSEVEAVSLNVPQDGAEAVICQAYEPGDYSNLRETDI
T1 sequence (P43140 whole entry): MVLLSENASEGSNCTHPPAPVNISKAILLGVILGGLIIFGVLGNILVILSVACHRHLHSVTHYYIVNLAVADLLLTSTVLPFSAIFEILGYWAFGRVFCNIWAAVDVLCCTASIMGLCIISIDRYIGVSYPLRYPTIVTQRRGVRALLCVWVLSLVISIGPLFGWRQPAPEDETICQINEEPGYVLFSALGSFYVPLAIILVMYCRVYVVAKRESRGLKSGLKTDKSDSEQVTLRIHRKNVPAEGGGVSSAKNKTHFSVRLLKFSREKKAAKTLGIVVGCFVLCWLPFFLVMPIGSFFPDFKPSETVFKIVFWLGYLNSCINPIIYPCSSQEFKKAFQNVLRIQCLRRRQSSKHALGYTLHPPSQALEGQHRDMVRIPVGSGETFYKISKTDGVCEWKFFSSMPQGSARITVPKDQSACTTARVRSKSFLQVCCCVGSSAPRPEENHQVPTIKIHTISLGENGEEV

[4] = target: Serotonin 1 (5-HT1) receptor (Rattus norvegicus, UniProt P28564+P30940+P19327+P28565); assay: Binding affinity towards serotonin S1 receptor; assay type: protein assay
Procedure, shortened: (§2)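 Rat brain crude synaptic membranes in 20 mM NaHEPES pH 7.5. Ligands: α1 cortex […] 0.4 nM, nonspecific with (-)-NE 100 μM, 30 min at 25 °C. […] D2 striatum [3H]spiperone 0.05 nM with (+)-butaclamol 1 μM, 45 min at 37 °C. S1 cortex [3H]5-HT 1 nM plus glutathione and MgCl2, with 5-HT 10 μM, 20 min at 37 °C. […] Samples filtered on GF/B and counted.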

Mus musculus [5] = species: Mus musculus; assay: Antagonism of tetrabenazine (TBZ)-induced depression measured in mice by motor activity; assay type: functional; procedure, shortened: as §1
[6] = target: Norepinephrine transporter (Rattus norvegicus, UniProt Q9WTR4); assay: Inhibition of uptake of tritiated norepinephrine (NE) in rat synaptosomes; assay type: subcellular, Brain
Sequence of Norepinephrine transporter (Q9WTR4 whole entry): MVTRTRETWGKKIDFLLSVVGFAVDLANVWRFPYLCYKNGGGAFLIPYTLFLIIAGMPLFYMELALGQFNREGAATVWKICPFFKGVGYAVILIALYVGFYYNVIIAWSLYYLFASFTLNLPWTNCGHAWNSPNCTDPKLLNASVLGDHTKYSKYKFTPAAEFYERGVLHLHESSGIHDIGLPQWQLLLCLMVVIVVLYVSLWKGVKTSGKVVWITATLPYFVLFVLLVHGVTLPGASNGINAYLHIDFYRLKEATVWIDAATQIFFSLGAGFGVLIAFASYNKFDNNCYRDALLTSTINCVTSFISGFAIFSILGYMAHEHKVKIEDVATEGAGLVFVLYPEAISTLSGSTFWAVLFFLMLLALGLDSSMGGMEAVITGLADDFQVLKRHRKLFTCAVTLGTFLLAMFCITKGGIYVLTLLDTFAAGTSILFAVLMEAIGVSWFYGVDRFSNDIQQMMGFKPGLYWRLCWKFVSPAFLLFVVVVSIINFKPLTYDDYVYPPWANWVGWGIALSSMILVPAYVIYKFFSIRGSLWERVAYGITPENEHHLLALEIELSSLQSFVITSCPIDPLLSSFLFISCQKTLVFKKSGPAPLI

[7] = target: Serotonin 2 (5-HT2) receptor (Rattus norvegicus, UniProt P30994+P08909+P14842); assay: Binding affinity towards 5-hydroxytryptamine 2 receptor; assay type: protein assay
[8] = target: Sodium-dependent dopamine transporter (Rattus norvegicus) (UniProt P23977); assay: Inhibition of tritiated dopamine (DA) uptake at 0.1 uM concentration; assay type: functional
Sequence of Sodium-dependent dopamine transporter (Rattus norvegicus) (P23977 whole entry): as the sequence (P23977 whole entry) above
Procedure, shortened: (§3)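 Male Wistar rat brain synaptosomes (P2 fraction): hypothalamus for NE, striatum for DA, cerebral cortex for 5-HT. Buffer is Tris- or HEPES-buffered salt medium with glucose, ascorbate and nialamide, pH 7.4 at 37 °C. Preincubated 10 min at 37 °C with compound. Uptake started with [3H]NE 100–300 nM, [3H]DA 50–300 nM or [3H]5-HT 100–200 nM, incubated 3 min (DA) or 6–10 min (NE, 5-HT). Blanks held on ice. Filtered, counted by scintillation.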

Rattus norvegicus [9] = species: Rattus norvegicus; assay: Ability to inhibit the uptake of tritiated norepinephrine (NE) at 0.1 uM concentration; assay type: functional; procedure, shortened: as §3
Mus musculus [10] = species: Mus musculus; assay: Gross behavioral effects ascertained in mice; W indicates weak stimulant or depressant activity of little significance.; assay type: functional, organism-based
Procedure, shortened: (§4)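 Male Swiss Webster mice, 18–24 g, three per dose, given ip doses of 1, 3, 10, 30, 100 and 300 mg/kg. Observed for gross behavior and held for 4 days. Scored as weak (W), stimulant (S), depressant (D) or convulsant (C).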

D(1A) dopamine receptor = D(1A) dopamine receptor (Rattus norvegicus, UniProt P18901); assay: Binding affinity towards Dopamine receptor D1
Sequence of D(1A) dopamine receptor (P18901 whole entry): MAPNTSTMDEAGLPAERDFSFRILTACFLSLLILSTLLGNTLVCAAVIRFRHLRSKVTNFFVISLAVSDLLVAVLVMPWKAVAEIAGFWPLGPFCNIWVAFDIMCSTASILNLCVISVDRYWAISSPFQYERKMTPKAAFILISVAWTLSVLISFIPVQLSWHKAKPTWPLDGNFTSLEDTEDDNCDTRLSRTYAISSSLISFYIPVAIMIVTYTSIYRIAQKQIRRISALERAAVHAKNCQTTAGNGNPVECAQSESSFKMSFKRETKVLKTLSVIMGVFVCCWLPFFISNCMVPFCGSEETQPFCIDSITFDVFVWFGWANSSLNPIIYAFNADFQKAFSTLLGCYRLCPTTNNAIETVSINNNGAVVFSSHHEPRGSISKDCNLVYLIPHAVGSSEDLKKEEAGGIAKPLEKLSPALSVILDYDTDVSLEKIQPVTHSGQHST

[11] = target: Sodium-dependent serotonin transporter (Rattus norvegicus) (UniProt P31652); assay: Inhibition of tritiated serotonin(5-HT) uptake at 0.1 uM concentration; assay type: functional; procedure, shortened: as §3
Sequence of Sodium-dependent serotonin transporter (Rattus norvegicus) (P31652 whole entry): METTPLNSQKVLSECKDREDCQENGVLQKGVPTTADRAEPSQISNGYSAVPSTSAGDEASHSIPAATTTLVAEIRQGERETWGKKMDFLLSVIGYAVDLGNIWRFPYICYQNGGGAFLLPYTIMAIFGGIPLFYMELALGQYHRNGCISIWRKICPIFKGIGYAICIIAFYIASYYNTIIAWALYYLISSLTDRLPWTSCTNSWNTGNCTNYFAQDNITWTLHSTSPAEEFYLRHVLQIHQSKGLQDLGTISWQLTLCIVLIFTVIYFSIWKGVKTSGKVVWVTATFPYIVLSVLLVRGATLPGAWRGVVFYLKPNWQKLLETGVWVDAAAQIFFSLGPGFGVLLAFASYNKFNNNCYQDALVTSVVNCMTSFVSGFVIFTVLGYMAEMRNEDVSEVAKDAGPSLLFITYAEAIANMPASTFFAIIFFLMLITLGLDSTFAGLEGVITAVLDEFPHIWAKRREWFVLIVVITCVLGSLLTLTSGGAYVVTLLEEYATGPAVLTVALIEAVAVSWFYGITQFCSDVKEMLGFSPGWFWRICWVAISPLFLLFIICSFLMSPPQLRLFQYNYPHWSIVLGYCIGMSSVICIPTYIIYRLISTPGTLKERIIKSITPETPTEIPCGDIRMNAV

[12] = target: D(2) dopamine receptor (Rattus norvegicus) (UniProt P61169); assay: Binding affinity towards dopamine receptor D2 at 1.0 uM concentration; procedure, shortened: as §2
Sequence of D(2) dopamine receptor (Rattus norvegicus) (P61169 whole entry): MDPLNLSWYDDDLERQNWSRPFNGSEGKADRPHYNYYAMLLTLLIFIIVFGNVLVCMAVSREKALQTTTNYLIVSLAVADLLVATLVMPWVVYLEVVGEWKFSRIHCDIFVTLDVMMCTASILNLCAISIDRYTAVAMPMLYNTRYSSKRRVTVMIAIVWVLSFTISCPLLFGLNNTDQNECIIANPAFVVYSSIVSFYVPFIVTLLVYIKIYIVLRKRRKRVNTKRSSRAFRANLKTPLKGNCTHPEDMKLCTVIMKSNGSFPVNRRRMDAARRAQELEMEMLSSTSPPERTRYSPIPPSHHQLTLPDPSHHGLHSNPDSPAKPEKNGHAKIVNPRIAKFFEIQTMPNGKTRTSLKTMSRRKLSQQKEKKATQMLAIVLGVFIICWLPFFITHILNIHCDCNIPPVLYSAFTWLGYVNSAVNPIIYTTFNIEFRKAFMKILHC

[13] = target: Norepinephrine transporter (Rattus norvegicus) (UniProt Q9WTR4); assay: Ability to inhibit the uptake of [3H]norepinephrine (NE) 0.1 uM concentration at rat brain synaptosomes; assay type: functional, subcellular; procedure, shortened: as §3
Sequence of Norepinephrine transporter (Rattus norvegicus) (Q9WTR4 as listed by the source): as the sequence (Q9WTR4 whole entry) above

Rattus norvegicus [14] = species: Rattus norvegicus; assay: Ability to inhibit the uptake of tritiated dopamine (DA) 1 uM concentration; assay type: functional
Procedure, shortened: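 Rat brain synaptosomal [3H]dopamine uptake: striatal P2 fraction, test compound at 1.00 μM. Preincubated at 37 °C, then 50–300 nM [3H]DA for 3 min. Blanks on ice. Filtration and scintillation counting; percent inhibition of control uptake.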

Mus musculus [15] = assay: Ability to antagonise intraperitoneal dose; inactive (<10% antagonism) at 30 mgjkg is represented as I-30.; assay type: functional, organism-based; procedure, shortened: as §1
Mus musculus [16] = species: Mus musculus; assay: Gross behavioral effects ascertained in mice; C indicates overt convulsant; assay type: functional, organism-based; procedure, shortened: as §4
[17] = target: Sodium-dependent serotonin transporter (Rattus norvegicus) (UniProt P31652); assay: Ability to inhibit the uptake of [3H]- serotonin(5-HT) 0.1 uM concentration at rat brain synaptosomes; assay type: functional, subcellular; procedure, shortened: as §3
Mus musculus [18] = assay: Ability to antagonise intraperitoneal dose; inactive (<10% antagonism) at 30 mg/kg is represented as I-30.; assay type: functional, organism-based; design: dose 30 mg/kg; procedure, shortened: as §1
[19] = target: D(1A) dopamine receptor (Rattus norvegicus) (UniProt P18901); assay: Binding affinity towards Dopamine receptor D1 at 1.0 uM concentration; procedure, shortened: as §2
Sequence of D(1A) dopamine receptor (Rattus norvegicus) (P18901 whole entry): as the sequence (P18901 whole entry) above

[20] = target: Adrenergic receptor alpha-1 (Rattus norvegicus) (UniProt P15823+P23944+P43140); assay: Binding affinity towards alpha-1 adrenergic receptor at 1.0 uM concentration; assay type: protein assay; procedure, shortened: as §2
[21] = target: Serotonin 1 (5-HT1) receptor (Rattus norvegicus) (UniProt P28564+P30940+P19327+P28565); assay: Binding affinity towards serotonin S1 receptor at 1.0 uM; assay type: protein assay; procedure, shortened: as §2
Mus musculus [22] = species: Mus musculus; assay: Gross behavioral effects ascertained in mice; D indicates significant depressant properties.; assay type: functional, organism-based
Procedure, shortened: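 Male Swiss Webster albino mice, 18–24 g, three per dose, given ip 1, 3, 10, 30, 100 and 300 mg/kg. Gross behaviour observed and held 4 days. Estimated LD50 range from lethality count on day 4. Scored as weak stimulant/depressant, significant stimulant, significant depressant or overt convulsant.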

Sequence of D(2) dopamine receptor (P61169 whole entry): as the sequence (P61169 whole entry) above

Structure (SMILES): Br.Clc1ccccc1[C@@H]1CN2CCC[C@@H]2c2ccccc21 (stereo in doubt; 24b)
- Ki (D(2) dopamine receptor): 415 nM
- Ki [1]: 35.9 nM
- ED50 (Mus musculus [2]): 0.44 mg/kg
- Ki [3]: 163 nM
- Ki [4]: 1680 nM
- ED50 (Mus musculus [5]): 1.6 mg/kg

Structure (SMILES): FC(F)(F)c1cccc([C@@H]2CN3CCC[C@@H]3c3ccccc32)c1 (stereo in doubt; 37b)
- Ki (D(2) dopamine receptor): 2220 nM
- Ki [1]: 54.3 nM
- ED50 (Mus musculus [2]; Mus musculus, read-out: ED50): 0.58 mg/kg
- Ki [6]: 0.95 nM
- Ki [7]: 602 nM
- Ki [3]: 213 nM
- ED50 (Mus musculus [5]; Mus musculus, read-out: ED50): 0.78 mg/kg

Structure (SMILES): Br.Oc1cc2c(cc1O)[C@@H]1CCCN1C[C@H]2c1ccccc1
- inhibition [8]: 22%
- Inhibition (Rattus norvegicus [9]): 35%
- ED50 (Mus musculus [2]; Mus musculus, read-out: ED50): > 60 mg/kg
- behavior (Mus musculus [10]): Partial stimulant
- Ki (D(1A) dopamine receptor): 64 nM
- inhibition [11]: 0%
- inhibition [12]: 19%
- ED50 (Mus musculus [5]; Mus musculus, read-out: ED50): > 60 mg/kg

Structure (SMILES): C[C@@]12CCCN1C[C@@H](c1ccccc1)c1ccccc12
- inhibition [13]: 2%
- Inhibition (Rattus norvegicus [14]): 25%
- ED50 (Mus musculus [15]): inactive
- behavior (Mus musculus [16]): Overt convulsant
- inhibition [17]: 23%
- ED50 (Mus musculus [18]): inactive

Structure (SMILES): COc1ccc2c(c1)CN(C)CC2c1ccc(Cl)c(Cl)c1 (stereo unspecified) [DICLOFENSINE]
- Ki [1]: 10.9 nM
- Ki [6]: 8.8 nM
- Ki [7]: 37 nM
- inhibition [19]: 38%
- inhibition [20]: -6%
- inhibition [12]: 27%
- inhibition [21]: 33%

Structure (SMILES): CSc1ccc([C@@H]2CN3CCC[C@@H]3c3ccccc32)cc1 (stereo in doubt; 48b)
- ED50 (Mus musculus [2]; Mus musculus, read-out: ED50): 0.3 mg/kg
- Ki [7]: 208 nM
- Ki [3]: 314 nM
- Ki [4]: 1030 nM
- ED50 (Mus musculus [5]; Mus musculus, read-out: ED50): > 30 mg/kg

Structure (SMILES): c1ccc([C@H]2CN3CC[C@@H]4CCCC[C@@]43c3ccccc32)cc1
- inhibition [13]: 3%
- Inhibition (Rattus norvegicus [14]): 17%
- ED50 (Mus musculus [15]): inactive
- behavior (Mus musculus [16]): Overt convulsant
- inhibition [17]: 9%
- ED50 (Mus musculus [18]): inactive

Structure (SMILES): CSc1ccc([C@@H]2CN3CCC[C@@H]3c3ccccc32)cc1 (stereo in doubt; (-)-48b)
- Ki [7]: 939 nM
- Ki [3]: 213 nM
- Ki [4]: 775 nM

Structure (SMILES): Br.CC(=O)Nc1ccc([C@@H]2CN3CCC[C@@H]3c3ccccc32)cc1
- ED50 (Mus musculus [2]; Mus musculus, read-out: ED50): 0.042 mg/kg
- behavior (Mus musculus [22]): Significant depressant
- ED50 (Mus musculus [5]; Mus musculus, read-out: ED50): 0.037 mg/kg
